# Assay results from ChEMBL document CHEMBL1158548, “Tetrahydrochromenoimidazoles as potassium-competitive acid blockers (P-CABs): structure-activity relationship of their antisecretory properties and their affinity toward the hERG channel” (J Med Chem, 2010).
# Activity calls are given as the source filed them. No cut-off for these calls is given here.
# Experiments:
# Rattus norvegicus [1] = assay: Inhibition of pentagastrin-stimulated acid secretion in intraduodenally dosed perfused Sprague-Dawley rat Ghosh Schild model; format: functional; details: intraduodenal
# [2] = Partition coefficient, log D by HPLC; format: physicochemical; details: octanol/water
# Method in brief: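 logD by reversed-phase HPLC at 37 °C, calibrated with seven reference substances of known logD.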
# hERG (KCNH2) = hERG (KCNH2) (Homo sapiens, UniProt Q12809); assay: Inhibition of human ERG expressed in CHO-K1 cells at 10 uM by whole-cell patch clamp technique; format: cell-based; details: CHO-K1 cells that express human ERG
# hERG (KCNH2), sequence (Q12809 whole entry): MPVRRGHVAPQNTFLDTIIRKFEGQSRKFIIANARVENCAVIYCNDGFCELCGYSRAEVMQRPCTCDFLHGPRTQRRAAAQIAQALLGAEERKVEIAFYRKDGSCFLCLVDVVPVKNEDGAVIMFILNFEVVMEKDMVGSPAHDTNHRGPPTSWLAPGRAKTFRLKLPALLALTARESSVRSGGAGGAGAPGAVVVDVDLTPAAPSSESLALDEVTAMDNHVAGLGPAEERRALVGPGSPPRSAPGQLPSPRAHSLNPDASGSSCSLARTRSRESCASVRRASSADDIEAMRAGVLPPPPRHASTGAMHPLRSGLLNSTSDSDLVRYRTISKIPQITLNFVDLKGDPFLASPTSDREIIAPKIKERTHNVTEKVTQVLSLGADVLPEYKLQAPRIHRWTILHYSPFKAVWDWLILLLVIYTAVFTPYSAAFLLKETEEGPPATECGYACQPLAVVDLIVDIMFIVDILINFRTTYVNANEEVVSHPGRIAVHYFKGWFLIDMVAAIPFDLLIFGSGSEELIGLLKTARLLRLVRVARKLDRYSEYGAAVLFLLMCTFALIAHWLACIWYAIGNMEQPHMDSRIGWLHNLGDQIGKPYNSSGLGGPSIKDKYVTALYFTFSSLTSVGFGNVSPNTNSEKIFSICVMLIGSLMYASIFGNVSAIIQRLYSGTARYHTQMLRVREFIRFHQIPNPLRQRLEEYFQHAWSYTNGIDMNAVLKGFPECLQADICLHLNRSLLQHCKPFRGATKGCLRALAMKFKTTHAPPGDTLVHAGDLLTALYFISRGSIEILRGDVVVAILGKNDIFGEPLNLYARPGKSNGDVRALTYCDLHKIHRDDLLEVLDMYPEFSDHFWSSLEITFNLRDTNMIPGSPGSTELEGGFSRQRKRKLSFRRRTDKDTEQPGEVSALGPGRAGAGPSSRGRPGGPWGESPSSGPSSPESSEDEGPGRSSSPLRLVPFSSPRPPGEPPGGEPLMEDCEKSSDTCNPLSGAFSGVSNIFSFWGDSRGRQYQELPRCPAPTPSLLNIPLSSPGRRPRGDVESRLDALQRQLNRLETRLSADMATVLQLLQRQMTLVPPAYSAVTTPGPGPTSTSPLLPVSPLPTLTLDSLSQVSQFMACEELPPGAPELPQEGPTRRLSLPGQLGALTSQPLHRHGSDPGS
# Method in brief: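 CHO-K1 cells stably transfected with hERG; whole-cell patch clamp recording of tail currents with test compound at 10 μM, three cells per compound; relative block of tail current amplitude given as arithmetic mean.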
# [3] = Inhibition of H+/K+ ATPase in hog gastric mucosa by malachite green based competitive binding assay; format: tissue-based, Sus scrofa
# Method in brief: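 Hog gastric mucosa H+/K+-ATPase, isolated enzyme; competitive binding assay run at pH 7.4; pIC50 reported as geometric mean of 4-5 measurements.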
# Gastric gland = assay: Inhibition of acid secretion in New Zealand White rabbit intact gastric glands assessed as [14C]dimethylaminopyridine accumulation by radioactivity; format: functional, tissue-based; details: Oryctolagus cuniculus
# Method in brief: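 Gastric glands isolated intact from New Zealand rabbits; cellular activity read as reduced accumulation of the weak base 14C-dimethylaminopyridine; pIC50 given as geometric mean of 4-5 determinations.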
# [4] = Dissociation constant, pKa at pH 2.0 to 11.0 by potentiometric cosolvent titration; format: physicochemical
# [5] = Octanol/aqueous KCl distribution coefficient, log D at pH 7.4 by potentiometric titration; format: physicochemical
# Method in brief: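 Octanol/aqueous KCl distribution coefficient from potentiometric titrations across pH 2.0-11.0 at 25 °C.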
# Canis familiaris = assay: Inhibition of pentagastrin-stimulated acid secretion in po dosed Beagle dog fistula model assessed as elevation of intragastric pH; format: functional, organism-based; details: Canis lupus familiaris
# Method in brief: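 Surgically prepared fistula dogs; pentagastrin infused subcutaneously from 1 h after start of pH-metry over 22.5 h; drug or vehicle given orally in capsules 2.5 h after start; intragastric pH recorded continuously for 24 h with combined glass electrode and ambulatory pH meter; duration of pH >5 read from curves.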
# Rattus norvegicus [6] = assay: Inhibition of pentagastrin-stimulated acid secretion in Sprague-Dawley rat Ghosh Schild model at 3 umol/kg, intraduodenally; format: functional; details: intraduodenal
SMILES,logD [2],pIC50 [3],IC50 (Gastric gland) [µM],pKa [4],logD [5],pKa ([4]; read-out: pKa),ED50 (Rattus norvegicus [1]) [µmol/kg],inhibition at 10 µM (hERG (KCNH2)) [%],Activity (Canis familiaris),inhibition in vivo at 3 µmol/kg (Rattus norvegicus [6]) [%]
Cc1ccccc1[C@@H]1CCc2c(C(=O)N3CC(F)(F)C3)cc3c(nc(C)n3C)c2O1,3.3,4.7,3.98,5.36,–,–,0.3,28,–,–
Cc1nc2c3c(c(C(=O)N(C)C)cc2n1C)CC[C@@H](c1ccc2ccccc2c1)O3,3.2,4.1,63.1,–,3.37,5.57,3,65,–,–
Cc1ccccc1[C@@H]1CCc2c(C(=O)N(C)C)cc3c(nc(C4CC4)n3C)c2O1,3.3,–,–,–,2.84,5.28,0.1,6,inactive,–
Cc1nnc(-c2cc3c(nc(C)n3C)c3c2CC[C@@H](c2ccccc2C)O3)o1,3.3,4.6,5.01,5.17,–,–,0.6,27,–,–
COCc1ccccc1[C@@H]1CCc2c(C(=O)N(C)C)cc3c(nc(C)n3C)c2O1,2.6,4.7,15.8,–,1.9,5.61,1.6,7,–,–
Cc1ccccc1[C@@H]1CCc2c(C(=O)N3CCC3C(N)=O)cc3c(nc(C)n3C)c2O1 (stereo partly specified),2.3,4.6,–,–,–,–,3,7,–,22
Cc1nc2c3c(c(C(=O)N(C)C)cc2n1C)CC[C@@H](c1ccccc1C1CC1)O3,3.1,4.8,3.16,–,3.18,5.63,1.5,18,–,–
Cc1ccccc1[C@@H]1CCc2c(C(=O)N3CC(C)(O)C3)cc3c(nc(C)n3C)c2O1,2.5,4.7,79.4,–,–,–,3,1,–,10
Cc1nc2c3c(c(C(=O)N(C)C)cc2n1C)CC[C@@H](c1ccccc1Cl)O3,3,–,1.58,–,2.86,5.45,0.4,13,–,–
C#CCNC(=O)c1cc2c(nc(C)n2C)c2c1CC[C@@H](c1ccccc1C)O2,3.1,4.7,2,5.58,–,–,0.3,83,–,–
Cc1ccccc1[C@@H]1CCc2c(C(=O)N(C)C)cn3c(C)c(C)nc3c2O1,–,–,–,–,–,7.15,–,–,–,–
Cc1nc2c3c(c(C(=O)N(C)C)cc2n1C)CC[C@@H](c1ccccc1)O3,2.5,5.3,3.16,–,–,–,0.26,28,–,–
Cc1ccccc1[C@@H]1CCc2c(C(=O)N3CCOCC3)cc3c(nc(C)n3C)c2O1,2.8,4.8,5.01,–,–,–,1,4,–,–
Cc1nc2c3c(c(C(=O)N(C)C)cc2[nH]1)CC[C@@H](c1ccccc1C)O3,2.8,5.59,1.95,–,2.82,5.66,0.5,11,–,–
COCc1nc2c3c(c(C(=O)N(C)C)cc2n1C)CC[C@@H](c1ccccc1C)O3,2.9,4.57,45.7,–,–,–,3,7,–,–
CSCCNC(=O)c1cc2c(nc(C)n2C)c2c1CC[C@@H](c1ccccc1C)O2,3.2,4.8,1.26,–,–,–,1,73,–,–
COCCNC(=O)c1cc2c(nc(C)n2C)c2c1CC[C@@H](c1ccccc1C)O2,2.8,4.9,3.16,–,–,–,0.8,55,–,–
Cc1ccccc1[C@@H]1CCc2c(C(=O)NCC3CCCO3)cc3c(nc(C)n3C)c2O1 (stereo partly specified),3,4.3,3.16,–,–,–,1,75,–,–
COCCN(C)C(=O)c1cc2c(nc(C)n2C)c2c1CC[C@@H](c1ccccc1C)O2,2.9,4.9,3.16,–,–,–,1.2,8,–,–
Cc1nc2c3c(c(C(=O)N(C)C)cc2n1C)CC[C@@H](c1ccccc1F)O3,2.7,4.9,1.58,–,2.41,5.55,0.5,9,–,–

# More lines, in order of falling IC50 (Gastric gland), values ahead:
logD [2],pIC50 [3],IC50 (Gastric gland) [µM],pKa [4],logD [5],pKa ([4]; read-out: pKa),SMILES,ED50 (Rattus norvegicus [1]) [µmol/kg],inhibition at 10 µM (hERG (KCNH2)) [%],Activity (Canis familiaris),inhibition in vivo at 3 µmol/kg (Rattus norvegicus [6]) [%]
3.3,4.9,1.26,5.62,–,–,CCCOC1CN(C(=O)c2cc3c(nc(C)n3C)c3c2CC[C@@H](c2ccccc2C)O3)C1,0.2,94,–,–
3,5.4,1.26,–,–,–,CCc1ccccc1[C@@H]1CCc2c(C(=O)N(C)C)cc3c(nc(C)n3C)c2O1,0.5,11,inactive,–
2.9,5.4,1.26,5.49,–,–,CON(C)C(=O)c1cc2c(nc(C)n2C)c2c1CC[C@@H](c1ccccc1C)O2,0.15,13,–,–
2.7,6.3,1,–,2.32,5.66,Cc1sccc1[C@@H]1CCc2c(C(=O)N(C)C)cc3c(nc(C)n3C)c2O1,0.3,18,–,–
3.4,5.1,1,6.24,–,–,COCc1cc2c(nc(C)n2C)c2c1CC[C@@H](c1ccccc1C)O2,0.5,34,–,–
2.8,4.6,1,5.62,–,–,CC(=O)CNC(=O)c1cc2c(nc(C)n2C)c2c1CC[C@@H](c1ccccc1C)O2,0.3,63,inactive,–
3,5,1,5.54,–,–,Cc1ccccc1[C@@H]1CCc2c(C(=O)N3CC(F)C3)cc3c(nc(C)n3C)c2O1,0.3,28,–,–
2.9,4.9,1,5.71,–,–,CCNC(=O)c1cc2c(nc(C)n2C)c2c1CC[C@@H](c1ccccc1C)O2,0.12,24,–,–
2.7,5.3,1,–,2.36,5.65,Cc1nc2c3c(c(C(=O)N(C)C)cc2n1C)CC[C@@H](c1ccc(F)cc1)O3,0.1,28,–,–
3.1,5.4,0.794,5.7,–,–,Cc1ccccc1[C@@H]1CCc2c(C(=O)N3CCCC3)cc3c(nc(C)n3C)c2O1,0.7,43,–,–
3,4.9,0.794,5.68,–,–,Cc1ccccc1[C@@H]1CCc2c(C(=O)NC3CC3)cc3c(nc(C)n3C)c2O1,0.3,43,–,–
2.8,5.5,0.794,–,–,–,Cc1ccccc1[C@@H]1CCc2c(C(=O)N3CCC3)cc3c(nc(C)n3C)c2O1,0.3,14,–,–
3.2,4.7,0.631,5.63,–,–,CCCNC(=O)c1cc2c(nc(C)n2C)c2c1CC[C@@H](c1ccccc1C)O2,< 0.3,66,–,–
2.9,5.2,0.631,5.66,–,–,COC1CN(C(=O)c2cc3c(nc(C)n3C)c3c2CC[C@@H](c2ccccc2C)O3)C1,0.3,18,Active,–
3.3,4.7,0.501,5.76,–,–,Cc1ccccc1[C@@H]1CCc2c(C(=O)NCC3CC3)cc3c(nc(C)n3C)c2O1,< 0.3,90,–,–
3.2,5.4,0.501,–,3.42,5.48,COC1CN(C(=O)c2cc3c(nc(C)n3C)c3c2CC[C@@H](c2ccc(Cl)cc2C)O3)C1,0.4,95,–,–
3.3,6,0.398,–,3.66,5.36,Cc1nc2c3c(c(C(=O)N(C)C)cc2n1C)CC[C@@H](c1ccc(Cl)cc1Cl)O3,0.3,59,–,–
3.2,5.2,0.398,–,3.43,5.49,Cc1cc(Cl)ccc1[C@@H]1CCc2c(C(=O)N3CCC3)cc3c(nc(C)n3C)c2O1,0.15,48,–,–
